Laboratory results published in ChEMBL document CHEMBL4028860 (PLoS One, 2017).
pIC50: −log10 of the molar value. The source made the active and inactive calls. No cut-off for these calls is given here.

Legend:
THP-1 = experiment: Cytotoxicity against human THP1 cells assessed as reduction in cell viability by CellTiterGlo assay; assay type: cell-based
Cyclic GMP-AMP synthase [1] = target: T1, Cyclic GMP-AMP synthase (Homo sapiens, UniProt Q8N884); experiment: Inhibition of human cGAS (2 to 522 residues) expressed in Sf9 insect cells assessed as reduction in cGAMP level using ISD DNA as substrate in presence of ATP and GTP incubated for 1 hr followed by Cy5-labeled cGAMP addition measured after 1 hr by fluorescence polarization assay
In short: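 Enzyme reaction uses 100 nM cGAS, 100 nM ISD DNA, 1 mM ATP and 0.3 mM GTP in Hepes/NaCl/Tween-20/MgCl2 buffer, pH 7.5, with compounds. Run 1 h at room temperature, then stopped with 50 mM EDTA. Fluorescence polarization read with 620 nm excitation.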

Cyclic GMP-AMP synthase [2] = target: T1, Cyclic GMP-AMP synthase; experiment: Inhibition of cGAS in human THP1 cells assessed as reduction in salmon sperm dsDNA-induced IFN-beta expression preincubated for 1 hr followed by dsDNA stimulation for 12 hrs by luciferase reporter gene assay; assay type: cell-based

T1 sequence (Q8N884 whole entry, the tested form may be a part): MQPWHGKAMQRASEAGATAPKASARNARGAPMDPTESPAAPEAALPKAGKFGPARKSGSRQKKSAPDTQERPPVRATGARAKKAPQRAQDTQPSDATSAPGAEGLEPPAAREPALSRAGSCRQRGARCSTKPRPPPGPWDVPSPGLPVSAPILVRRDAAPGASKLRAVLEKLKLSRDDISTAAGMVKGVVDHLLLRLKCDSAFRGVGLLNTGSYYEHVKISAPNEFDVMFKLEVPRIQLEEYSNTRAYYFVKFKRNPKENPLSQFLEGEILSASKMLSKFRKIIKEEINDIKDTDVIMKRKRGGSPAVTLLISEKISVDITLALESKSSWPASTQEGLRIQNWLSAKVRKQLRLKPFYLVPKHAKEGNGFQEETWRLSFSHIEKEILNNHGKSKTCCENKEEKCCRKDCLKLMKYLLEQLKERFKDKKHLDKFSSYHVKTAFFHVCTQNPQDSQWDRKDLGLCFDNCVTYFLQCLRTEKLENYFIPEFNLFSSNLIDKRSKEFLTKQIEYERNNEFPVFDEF

| Compound | pIC50 (Cyclic GMP-AMP synthase [1]) | inhibition (Cyclic GMP-AMP synthase [2]) | Activity (THP-1) |
| --- | --- | --- | --- |
| O=C(N[C@H]1CCCC[C@H]1C(=O)O)c1cnn2c(O)cc(-c3ccccc3)nc12 |  |  | Non-Toxic |
| Oc1cc(-c2ccccc2)nc2nnnn12 | 4.11 |  |  |
| O=C(NCCCNc1nc(Nc2cccc(NC(=O)N3CCCC3)c2)ncc1I)c1cccs1 [BX-795] |  |  | Non-Toxic |

More lines, main results first:

| pIC50 (Cyclic GMP-AMP synthase [1]) | inhibition (Cyclic GMP-AMP synthase [2]) | Compound | Activity (THP-1) |
| --- | --- | --- | --- |
|  | inactive | C[C@@H](CO)NC(=O)c1cnn2c(O)cc(-c3ccccc3)nc12 | Non-Toxic |
|  | inactive | O=C(NCCO)c1cnn2c(O)cc(-c3ccccc3)nc12 | Non-Toxic |
|  | inactive | O=C(O)CNC(=O)c1cnn2c(O)cc(-c3ccccc3)nc12 | Non-Toxic |
